Laboratory results reported in ChEMBL document CHEMBL3112542, “Synthesis of triazole-functionalized 2-DOS analogues and their evaluation as A-site binders” (Bioorg Med Chem Lett, 2014).
Converted amounts (≈) assume the structure as drawn.

Tests used:
[1] = Binding affinity to 2AP-labeled duplex RNA oligonucleotide ribosomal decoding site (unknown origin) by fluorescence spectrophotometry
Outline: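 Decoding-site RNA model oligonucleotide with 2-aminopurine replacing flexible A1492. Binding followed by enhancement of 2AP fluorescence emission. Values averaged from 3 replicate experiments per compound (10%).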

Pseudomonas aeruginosa = test: Antimicrobial activity against Pseudomonas aeruginosa ATCC 27853 after 18 hrs by microdilution method; type: functional; details: ATCC 27853, 18 h
Escherichia coli = test: Antimicrobial activity against Escherichia coli ATCC 25922 after 18 hrs by microdilution method; type: functional; details: ATCC 25922, 18 h
Staphylococcus aureus = test: Antimicrobial activity against Staphylococcus aureus ATCC 29213 after 18 hrs by microdilution method; type: functional; details: ATCC 29213, 18 h
[2] = Binding affinity to Escherichia coli rRNA A site after 30 mins by luciferase transcription/translation assay
Outline: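 Coupled bacterial transcription-translation run in E. coli extract. IC50 taken from 2 replicate experiments per compound, each in duplicate (14%).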

Row | Structure (SMILES) | EC50 [1] | MIC (Pseudomonas aeruginosa) | MIC (Escherichia coli) | MIC (Staphylococcus aureus) | IC50 [2] | EC50 ([1]; read-out: EC50)
1 | N[C@H]1C[C@@H](n2cc(CO)nn2)[C@H](O)[C@@H](O)[C@@H]1O | Not Active | > 700 µg/mL | > 700 µg/mL | 88 µg/mL (≈ 360 µM) | 468 µM | 
2 | N[C@@H]1C[C@H](NC(=O)NCCO)[C@@H](O)[C@H](OCC(=O)N2CCOCC2)[C@H]1OCc1cn(CCO)nn1 |  | 157 µg/mL (≈ 313 µM) | 235 µg/mL (≈ 469 µM) | 78 µg/mL (≈ 156 µM) | 22.6 µM | 62 µM
3 | NCC[C@H](O)C(=O)N[C@H]1C[C@@H]2[C@H](OCc3cnnn32)[C@@H](O)[C@@H]1O |  | > 820 µg/mL | > 820 µg/mL | 102 µg/mL (≈ 312 µM) | 104 µM | 0.017 µM
4 | NCC[C@H](O)C(=O)N[C@H]1C[C@@H](n2cc(CO)nn2)[C@H](O)[C@@H](O)[C@@H]1O | Not Active | > 1000 µg/mL | > 1000 µg/mL | 60 µg/mL (≈ 174 µM) | 66.5 µM | 
5 | NCCCC(=O)N[C@H]1C[C@@H]2[C@H](OCc3cnnn32)[C@@H](O)[C@@H]1O |  | > 870 µg/mL | > 870 µg/mL | 109 µg/mL (≈ 350 µM) | 55.5 µM | 22.4 µM
6 | NCC[C@H](O)C(=O)N[C@H]1C[C@@H](N)[C@H](O)[C@@H](O)[C@@H]1O |  | > 840 µg/mL | > 840 µg/mL | 52.5 µg/mL (≈ 199 µM) | 475 µM | 8.7 µM
7 | N[C@H]1C[C@@H]2[C@H](OCc3cnnn32)[C@@H](O)[C@@H]1O (single isomer, unassigned) |  | 283 µg/mL (≈ 1250 µM) | 283 µg/mL (≈ 1250 µM) | > 565 µg/mL | 317 µM | 53 µM
8 | N[C@@H]1C[C@H](N)[C@@H](O)[C@H](OCc2cn(CCO)nn2)[C@H]1OCC(=O)N1CCCCC1 |  | > 1000 µg/mL | > 1000 µg/mL | 129 µg/mL (≈ 313 µM) | 730 µM | 3 µM
